Assay results gathered from unrelated publications.
Protocols differ between the studies behind these lines.
Target: 5-hydroxytryptamine receptor 2C (HTR2C, Homo sapiens, UniProt P28335)
Sequence (P28335 33-458, as in one of the studies): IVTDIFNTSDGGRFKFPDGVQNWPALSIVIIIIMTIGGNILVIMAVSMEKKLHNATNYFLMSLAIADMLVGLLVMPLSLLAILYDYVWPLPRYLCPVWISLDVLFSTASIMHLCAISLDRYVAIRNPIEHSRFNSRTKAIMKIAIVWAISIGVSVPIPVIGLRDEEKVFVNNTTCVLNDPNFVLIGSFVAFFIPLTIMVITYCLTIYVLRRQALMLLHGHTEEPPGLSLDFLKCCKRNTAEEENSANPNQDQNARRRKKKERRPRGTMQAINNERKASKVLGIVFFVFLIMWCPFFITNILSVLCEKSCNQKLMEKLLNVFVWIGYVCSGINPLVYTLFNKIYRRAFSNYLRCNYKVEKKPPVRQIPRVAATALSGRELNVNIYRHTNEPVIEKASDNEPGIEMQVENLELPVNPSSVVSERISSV

OC[C@@]12C[C@@H]1[C@@H](n1cnc3c(N[C@@H](C4CCC4)C4CC4)nc(I)nc31)[C@H](O)[C@@H]2O
Kb (calcium signal; antagonist): 148 nM

C#CCOCCOCCOc1ccc2c3c1C1CCCC1N3CCNC2 (racemic)
EC50 (calcium signal; agonist; fluorescence): 237 nM

COc1cc(OC)c(C(=O)CCCCN2CCC3(CC2)NC(=O)NC3=O)cc1NS(=O)(=O)c1ccc(C(F)(F)F)cc1
Ki (ligand displacement; radioligand): 0.99 nM

Cc1nc2cc(OCCCCN3CCN(c4cccc(Cl)c4Cl)CC3)ccc2s1
Ki (cell-free assay; radioligand): 160 nM

CN(CCCCNC(=O)c1cc2ccccc2[nH]1)[C@@H]1Cc2cccc3[nH]c(=O)n(c23)C1
Ki (ligand displacement; radioligand): 2440 nM

CN(Cc1ccc(NC(=O)C2=Cc3cc(-c4ccc(OCCCF)cc4)ccc3CCC2)cc1)C1CCOCC1
Ki (ligand displacement; radioligand): 1020 nM

CC(C)(C)c1cc(C(C)(C)CO)c(O)cc1NC(=O)c1c[nH]c2ccccc2c1=O
Ki (ligand displacement; radioligand): 1550 nM

Fc1ccc(CCCCN2CCN(c3ccccn3)CC2)cc1
Ki (ligand displacement; radioligand): > 10000 nM

CNc1nc2cc(OCCCCN3CCC(c4cccc(Cl)c4Cl)CC3)ccc2s1
Ki (cell-free assay; radioligand): 73 nM

C#CCOCCOc1ccc2c3c1C1CCCC1N3CCNC2 (racemic)
EC50 (calcium signal; agonist; fluorescence): 53.4 nM

CCCCN1CCC(COC(=O)c2ccc(N)c(OCF)c2)CC1
Ki (cell-free assay; radioligand): > 10000 nM

CC1Cc2ccccc2N1C(=O)NCCCCN(C)[C@@H]1Cc2cccc3[nH]c(=O)n(c23)C1 (mixture of isomers)
Ki (ligand displacement; radioligand): > 10000 nM

O=C1c2ccccc2CCN1CCCCN1CCN(c2cccc(Cl)c2Cl)CC1
Ki (ligand displacement; radioligand): 354 nM
